Here are results for 38 compounds from ChEMBL document CHEMBL1139013, “Synthesis and biological evaluation of novel 9-substituted-8-hydroxyadenine derivatives as potent interferon inducers” (J Med Chem, 2006).

What all share (assay type): functional
For assay [1], the system named is Splenocyte. The assay is described as follows: Induction of IFN in C3H/HeJ mouse splenocytes at 100 nM. The essentials: (§1)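 Mouse splenocytes are suspended at 2 × 10⁶ cells/mL in MEM with 5% fetal calf serum, penicillin and streptomycin. They are mixed 1:1 with compound (DMSO stock diluted 500-fold in medium) and cultured 18 h at 37 °C in 5% CO₂. Supernatants are filter-sterilized and stored at -80 °C. IFN (IU/mL) is measured by L929/vesicular stomatitis virus bioassay.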

For assay [2], the system named is Splenocyte. In words: Induction of IFN in C3H/HeJ mouse splenocytes at 3 nM. The method in brief: as §1
The test system of assay [3] is Splenocyte. The assay is described as follows: Induction of IFN in C3H/HeJ mouse splenocytes at 30 nM. The essentials:
as §1

Assay [4] relates to Splenocyte. The assay is described as follows: Induction of IFN in C3H/HeJ mouse splenocytes at 10 nM. The method in brief: as §1
For assay [5], the system named is Mus musculus. In words: Induction of IFN in BALB/c mice at 0.3 mg/kg, po.
The test system of assay [6] is Mus musculus. The assay is described as follows: Induction of IFN in BALB/c mice at 0.1 mg/kg, po.

Turning to `CCCCNc1nc(N)c2nc(O)n(Cc3cccnc3C)c2n1`, the Activity with Splenocyte [1] is recorded as 3 IU/ml; in the assay with Splenocyte [2] it was under 0.5 IU/ml; in the assay with Splenocyte [3], 8.3 IU/ml; in the assay with Splenocyte [4], 12.8 IU/ml.

In the case of `CCCCNc1nc(N)c2nc(O)n(Cc3ccccc3C)c2n1`, the Activity was 3.6 IU/ml with Splenocyte [1], 3 IU/ml in the assay on Splenocyte [3] and under 0.5 IU/ml with Splenocyte [4].

Take `CCCCNc1nc(N)c2nc(O)n(Cc3ccc(OC)cc3)c2n1`: the Activity in the assay with Splenocyte [1] was 2 IU/ml; in the assay on Splenocyte [2], under 0.5 IU/ml; in the assay on Splenocyte [3] it was 4.7 IU/ml; in the assay with Splenocyte [4], 6.5 IU/ml; in the assay with Mus musculus [5], 933 IU/ml; with Mus musculus [6], 73 IU/ml.

In the case of `CCCCNc1nc(N)c2nc(O)n(Cc3ccc(C(C)(C)C)cc3)c2n1`, the Activity in the assay with Splenocyte [1] is 13 IU/ml; in the assay with Splenocyte [3], 4.4 IU/ml; in the assay on Splenocyte [4], under 0.5 IU/ml; in the assay on Mus musculus [5], under 5 IU/ml.

`CCCCNc1nc(N)c2nc(O)n(Cc3ccc(O)cc3)c2n1`: the Activity is given as 3.1 IU/ml in the assay on Splenocyte [1], under 0.5 IU/ml in the assay on Splenocyte [2], 12.4 IU/ml with Splenocyte [4] and 20 IU/ml with Mus musculus [5].

`CCCCNc1nc(N)c2nc(O)n(Cc3ccc(Cl)s3)c2n1`: the Activity is 7.2 IU/ml with Splenocyte [1]; under 0.5 IU/ml in the assay on Splenocyte [2]; 11.3 IU/ml in the assay with Splenocyte [3]; 8.9 IU/ml in the assay with Splenocyte [4]; 484 IU/ml in the assay on Mus musculus [5]; 34 IU/ml with Mus musculus [6].

Consider `CCCCNc1nc(N)c2nc(O)n(CC(C)C)c2n1`, for which the Activity was 4.1 IU/ml in the assay on Splenocyte [1] and under 0.5 IU/ml with Splenocyte [3].

Take `CCCCNc1nc(N)c2nc(O)n(Cc3ccc(C(F)(F)F)cc3)c2n1`: the Activity was 15.2 IU/ml in the assay on Splenocyte [1]; under 0.5 IU/ml in the assay on Splenocyte [2]; 10.7 IU/ml with Splenocyte [3]; 2.9 IU/ml in the assay on Splenocyte [4]; 276 IU/ml in the assay on Mus musculus [5]; 8 IU/ml in the assay with Mus musculus [6].

As to `CCCCNc1nc(N)c2nc(O)n(Cc3cnccc3Cl)c2n1`, the results for the Activity in the assay with Splenocyte [1] and with Splenocyte [3] were 4.2 IU/ml and under 0.5 IU/ml, respectively.

With `CCCCNc1nc(N)c2nc(O)n(Cc3ccccc3Cl)c2n1`, the Activity with Splenocyte [1] is on record as 4.5 IU/ml; in the assay on Splenocyte [3] it was 2 IU/ml; in the assay with Splenocyte [4], under 0.5 IU/ml.

For the compound `CCCCNc1nc(N)c2nc(O)n(Cc3ccc([N+](=O)[O-])cc3)c2n1`, the Activity with Splenocyte [1] is listed as 2 IU/ml; in the assay with Splenocyte [2], under 0.5 IU/ml; with Splenocyte [3], 4.5 IU/ml; in the assay on Splenocyte [4], 11.6 IU/ml; in the assay with Mus musculus [5], 444 IU/ml; with Mus musculus [6], 61 IU/ml.

As to `COCCNc1nc(N)c2nc(O)n(Cc3ccccc3)c2n1`, the Activity in the assay on Splenocyte [1] is 7.1 IU/ml; in the assay with Splenocyte [3], under 0.5 IU/ml; in the assay with Mus musculus [5], 639 IU/ml; in the assay with Mus musculus [6], 44 IU/ml.

For `CCCCNc1nc(N)c2nc(O)n(Cc3ccc(F)cc3)c2n1`, the Activity is recorded as 4.2 IU/ml in the assay on Splenocyte [1]; under 0.5 IU/ml in the assay on Splenocyte [2]; 12.8 IU/ml in the assay with Splenocyte [4]; 313 IU/ml with Mus musculus [5]; 139 IU/ml with Mus musculus [6].

Consider `CCCCNc1nc(N)c2nc(O)n(Cc3ccc(OCc4ccccc4)cc3)c2n1`, for which the Activity was 10.6 IU/ml with Splenocyte [1] and under 0.5 IU/ml with Splenocyte [3].

As to `CCCCNc1nc(N)c2nc(O)n(Cc3ccc(-c4ccccc4)cc3)c2n1`, the results for the Activity in the assay on Splenocyte [1] and with Splenocyte [3] were 3.4 IU/ml and 0.5 IU/ml, respectively.

With `CCCCNc1nc(N)c2nc(O)n(Cc3ccc(CCCC)cc3)c2n1`, the Activity in the assay on Splenocyte [1] is 11 IU/ml; with Splenocyte [3] it was under 0.5 IU/ml; in the assay on Mus musculus [5], under 5 IU/ml.

Turning to `CCCCNc1nc(N)c2nc(O)n(Cc3ccccc3)c2n1`, the Activity with Splenocyte [1] is recorded as 3.4 IU/ml; with Splenocyte [3] it was under 0.5 IU/ml; with Mus musculus [5], 465 IU/ml; in the assay on Mus musculus [6], 113 IU/ml.

`CCCCNc1nc(N)c2nc(O)n(CCc3ccccc3)c2n1` came in with an Activity in the assay on Splenocyte [1] of under 0.5 IU/ml.

On to `CCCCNc1nc(N)c2nc(O)n(Cc3cnccn3)c2n1`, for which the Activity is given as 4.2 IU/ml with Splenocyte [1], 2.9 IU/ml in the assay with Splenocyte [3] and under 0.5 IU/ml in the assay with Splenocyte [4].

On to `CCCCNc1nc(N)c2nc(O)n(Cc3ccc(C)nc3Cl)c2n1`, for which the Activity with Splenocyte [1] was 3.4 IU/ml; with Splenocyte [2] it was under 0.5 IU/ml; with Splenocyte [4] it was 8.4 IU/ml; with Mus musculus [6], under 5 IU/ml.

As to `COCCNc1nc(N)c2nc(O)n(Cc3ccc(F)cc3)c2n1`, the Activity is given as 8.3 IU/ml in the assay on Splenocyte [1]; 4.8 IU/ml in the assay with Splenocyte [3]; under 0.5 IU/ml with Splenocyte [4]; 521 IU/ml in the assay with Mus musculus [5]; 54 IU/ml in the assay with Mus musculus [6].

Regarding `CCCCNc1nc(N)c2nc(O)n(Cc3ccc(Cl)nc3Cl)c2n1`, the Activity was 5.7 IU/ml in the assay on Splenocyte [1], 14.6 IU/ml with Splenocyte [3], under 0.5 IU/ml in the assay on Splenocyte [4] and 42 IU/ml in the assay with Mus musculus [6].

As to `CCCCNc1nc(N)c2nc(O)n(CC(C)(C)O)c2n1`, the figures for the Activity in the assay with Splenocyte [1], in the assay with Splenocyte [3] and in the assay with Mus musculus [5] were 0.6 IU/ml, under 0.5 IU/ml and under 5 IU/ml, respectively.

Turning to `CCCCNc1nc(N)c2nc(O)n(Cc3ccc(Cl)c(Cl)c3)c2n1`, the Activity in the assay with Splenocyte [1] is listed as 10 IU/ml; in the assay on Splenocyte [2] it was under 0.5 IU/ml; in the assay on Splenocyte [4], 0.8 IU/ml; in the assay with Mus musculus [5], 136 IU/ml; with Mus musculus [6] it was under 5 IU/ml.

In the case of `Nc1nc(NCc2ccncc2)nc2c1nc(O)n2Cc1ccccc1`, the Activity is recorded as 9.1 IU/ml in the assay on Splenocyte [1]; under 0.5 IU/ml with Splenocyte [2]; 3.9 IU/ml in the assay with Splenocyte [3]; 2.2 IU/ml in the assay on Splenocyte [4]; 73 IU/ml with Mus musculus [5]; under 5 IU/ml in the assay with Mus musculus [6].

Consider `CCCCNc1nc(N)c2nc(O)n(Cc3ccc(Cl)cc3)c2n1`, for which the Activity in the assay on Splenocyte [1] is recorded as 7.4 IU/ml; in the assay on Splenocyte [2], under 0.5 IU/ml; in the assay with Splenocyte [3], 8.2 IU/ml; in the assay with Splenocyte [4], 8.5 IU/ml; in the assay with Mus musculus [5] it was 219 IU/ml; in the assay on Mus musculus [6], 7 IU/ml.

Take `CCCCNc1nc(N)c2nc(O)n(Cc3cccc(C)c3)c2n1`: the Activity in the assay with Splenocyte [1] is given as 5.5 IU/ml; with Splenocyte [3] it was 3 IU/ml; with Splenocyte [4] it was under 0.5 IU/ml.

Turning to `CCCCNc1nc(N)c2nc(O)n(CC3CCCCC3)c2n1`, the results for the Activity with Splenocyte [1], in the assay on Splenocyte [3] and in the assay on Splenocyte [4] were 3.7 IU/ml, 1.7 IU/ml and under 0.5 IU/ml, respectively.

For `CCCCNc1nc(N)c2nc(O)n(Cc3ccncc3)c2n1`, the Activity in the assay with Splenocyte [1] is listed as 4.3 IU/ml; in the assay on Splenocyte [2] it was under 0.5 IU/ml; in the assay on Splenocyte [3], 11.9 IU/ml; in the assay with Splenocyte [4], 4.2 IU/ml; in the assay on Mus musculus [6] it was 21 IU/ml.

With `CCCCNc1nc(N)c2nc(O)n(Cc3ccc(C)cc3)c2n1`, the Activity with Splenocyte [1] was 2 IU/ml; with Splenocyte [2], under 0.5 IU/ml; in the assay with Splenocyte [3], 6.2 IU/ml; in the assay with Splenocyte [4], 9.2 IU/ml; in the assay with Mus musculus [5], 356 IU/ml; in the assay with Mus musculus [6] it was 28 IU/ml.

With `CCCCNc1nc(N)c2nc(O)n(Cc3cccc4ccccc34)c2n1`, the Activity in the assay on Splenocyte [1] is given as 15.4 IU/ml; in the assay with Splenocyte [2] it was under 0.5 IU/ml; with Splenocyte [3], 34 IU/ml; with Splenocyte [4] it was 2.2 IU/ml; in the assay with Mus musculus [5], 39 IU/ml; in the assay with Mus musculus [6] it was under 5 IU/ml.

In the case of `Nc1nc(NCc2ccccc2)nc2c1nc(O)n2Cc1ccc(F)cc1`, the values for the Activity in the assay with Splenocyte [1], in the assay on Splenocyte [3] and in the assay with Mus musculus [5] were 4.5 IU/ml, under 0.5 IU/ml and under 5 IU/ml, respectively.

Take `CCCCNc1nc(N)c2nc(O)n(Cc3ccc(F)c(F)c3)c2n1`: the Activity is on record as 7.1 IU/ml in the assay on Splenocyte [1]; under 0.5 IU/ml with Splenocyte [2]; 14.7 IU/ml in the assay on Splenocyte [3]; 6.4 IU/ml in the assay with Splenocyte [4]; 338 IU/ml in the assay with Mus musculus [5]; 35 IU/ml in the assay on Mus musculus [6].

As to `CCCCNc1nc(N)c2nc(O)n(Cc3ccc4ccccc4c3)c2n1`, the Activity was 17.4 IU/ml with Splenocyte [1], 7.1 IU/ml in the assay on Splenocyte [3], under 0.5 IU/ml in the assay with Splenocyte [4] and under 5 IU/ml in the assay with Mus musculus [5].

As to `Nc1nc(NCc2ccncc2)nc2c1nc(O)n2Cc1ccc(F)cc1`, the Activity with Splenocyte [1] was 5.2 IU/ml; with Splenocyte [2], under 0.5 IU/ml; in the assay on Splenocyte [4], 11.1 IU/ml; with Mus musculus [5], 492 IU/ml; with Mus musculus [6], 19 IU/ml.

`CCCCNc1nc(N)c2nc(O)n(Cc3cccc(Cl)c3)c2n1`: the Activity with Splenocyte [1] is given as 4.4 IU/ml; in the assay with Splenocyte [3] it was 2.8 IU/ml; with Splenocyte [4] it was under 0.5 IU/ml.

On to `CCCCNc1nc(N)c2nc(O)n(Cc3ccccn3)c2n1`, for which the Activity was 9.1 IU/ml in the assay on Splenocyte [1], 7.4 IU/ml in the assay with Splenocyte [3], under 0.5 IU/ml with Splenocyte [4] and under 5 IU/ml in the assay with Mus musculus [5].

As to `Nc1nc(NCc2ccccc2)nc2c1nc(O)n2Cc1ccccc1`, the Activity in the assay on Splenocyte [1] is recorded as 80.4 IU/ml; in the assay with Splenocyte [2], under 0.5 IU/ml; with Splenocyte [4], 44.4 IU/ml; in the assay with Mus musculus [5], 398 IU/ml; with Mus musculus [6] it was 203 IU/ml.
